The source made the active and inactive calls. The rule behind the calls is not given here.
Experiments:
[1] = test system: Trypanosoma brucei brucei; experiment: Antitrypanosomal activity against Trypanosoma brucei brucei TC221 after 72 hrs by alamar blue assay; assay type: functional; conditions: TC221, 72 h
Procedure, shortened: (§1)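 T. b. brucei TC221 bloodstream-form proliferation measured by alamarBlue (resazurin reduced to resorufin by living cells); 48 h and 72 h read-outs. IC50 derived per Räz et al. method; each compound tested in duplicate, mean of two values.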

[2] = test system: Trypanosoma brucei brucei; experiment: Antitrypanosomal activity against Trypanosoma brucei brucei TC221 after 48 hrs by alamar blue assay; assay type: functional; conditions: TC221, 48 h; procedure, shortened: as §1
[3] = Selectivity index, ratio of IC50 for mouse J774.1 cells to IC50 for Trypanosoma brucei brucei TC221 measured after 48 hrs; assay type: toxicity; conditions: J774.1 cells (versus Trypanosoma brucei brucei TC221), read-out: Ratio IC50
Procedure, shortened: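 Selectivity index computed as IC50 (J774.1 macrophages, alamarBlue) divided by IC50 (T. b. brucei TC221, alamarBlue); duplicate determinations, means used.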

J774.1 = experiment: Cytotoxicity against mouse J774.1 cells after 24 hrs by alamar blue assay; assay type: cell-based; conditions: J774.1, 24 h
[4] = molecular target: Rhodesain (Trypanosoma brucei rhodesiense) (UniProt Q95PM0); experiment: Inhibition of Trypanosoma brucei rhodesiense rhodesain at 20 uM using Cbz-Phe-Arg-AMC as substrate measured for 5 mins by spectrofluorometric analysis relative to control
Procedure, shortened: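 Rhodesain in 50 mM sodium acetate pH 5.5 with 5 mM DTT, 5 mM EDTA, 200 mM NaCl; inhibitor 20 µM, substrate Cbz-Phe-Arg-AMC; AMC fluorescence (ex 380/em 460 nm) followed 5 min; activity from slopes of fluorescence vs time versus DMSO control; run in duplicate.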

[5] = molecular target: Trypanothione reductase (Trypanosoma cruzi) (UniProt P28593); experiment: Inhibition of Trypanosoma cruzi trypanothione reductase at 5 uM using 100 uM trypanothione disulfide as substrate by spectrophotometric method relative to control
Procedure, shortened: (§2)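 TcTryR (about 2 nM) in 40 mM HEPES, 1 mM EDTA, pH 7.5, 100 µM NADPH; inhibitor at fixed 2 or 5 µM (screening range 1–5 µM) from DMSO stock; TS2 fixed at 40 or 100 µM; absorbance decrease monitored; percent inhibition versus DMSO control.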

[6] = molecular target: Trypanothione reductase (Trypanosoma cruzi) (UniProt P28593); experiment: Inhibition of Trypanosoma cruzi trypanothione reductase at 5 uM using 40 uM trypanothione disulfide as substrate by spectrophotometric method relative to control; procedure, shortened: as §2
[7] = molecular target: Trypanothione reductase (Trypanosoma cruzi) (UniProt P28593); experiment: Inhibition of Trypanosoma cruzi trypanothione reductase at 2 uM using 100 uM trypanothione disulfide as substrate by spectrophotometric method relative to control; procedure, shortened: as §2
[8] = molecular target: Trypanothione reductase (Trypanosoma cruzi) (UniProt P28593); experiment: Inhibition of Trypanosoma cruzi trypanothione reductase at 2 uM using 40 uM trypanothione disulfide as substrate by spectrophotometric method relative to control; procedure, shortened: as §2
Leishmania infantum = experiment: Antileishmanial activity against Leishmania infantum; assay type: functional
Rhodesain = Rhodesain (Trypanosoma brucei rhodesiense, UniProt Q95PM0); experiment: Inhibition of Trypanosoma brucei rhodesiense rhodesain using Cbz-Phe-Arg-AMC as substrate measured for 10 mins by spectrofluorometric analysis
[9] = molecular target: Rhodesain (Trypanosoma brucei rhodesiense) (UniProt Q95PM0); experiment: Inhibition of Trypanosoma brucei rhodesiense rhodesain using Cbz-Phe-Arg-AMC as substrate by spectrofluorometric analysis
[10] = Inhibition of trypanothione reductase
[11] = Stability of the compound; assay type: physicochemical
[12] = Aqueous solubility of the compound; assay type: physicochemical; conditions: buffer
[13] = Ratio of IC50 for Trypanosoma brucei rhodesiense rhodesain to IC50 for Trypanosoma brucei brucei TC221

Chain of Trypanothione reductase (Trypanosoma cruzi) (P28593 whole entry, looked up): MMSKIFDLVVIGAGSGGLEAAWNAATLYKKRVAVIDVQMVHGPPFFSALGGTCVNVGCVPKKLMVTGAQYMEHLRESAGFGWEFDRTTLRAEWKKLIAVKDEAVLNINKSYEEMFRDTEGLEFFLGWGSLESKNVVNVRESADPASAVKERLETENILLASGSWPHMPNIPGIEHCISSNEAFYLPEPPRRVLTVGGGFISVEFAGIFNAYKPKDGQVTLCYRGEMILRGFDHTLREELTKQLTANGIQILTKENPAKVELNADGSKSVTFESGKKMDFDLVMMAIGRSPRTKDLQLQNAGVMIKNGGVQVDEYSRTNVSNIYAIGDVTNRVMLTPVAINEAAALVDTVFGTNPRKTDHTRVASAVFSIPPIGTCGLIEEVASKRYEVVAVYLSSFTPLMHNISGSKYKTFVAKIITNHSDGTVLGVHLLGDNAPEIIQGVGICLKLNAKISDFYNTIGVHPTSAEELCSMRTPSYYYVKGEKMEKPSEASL
Chain of Rhodesain (Trypanosoma brucei rhodesiense) (Q95PM0 1-450): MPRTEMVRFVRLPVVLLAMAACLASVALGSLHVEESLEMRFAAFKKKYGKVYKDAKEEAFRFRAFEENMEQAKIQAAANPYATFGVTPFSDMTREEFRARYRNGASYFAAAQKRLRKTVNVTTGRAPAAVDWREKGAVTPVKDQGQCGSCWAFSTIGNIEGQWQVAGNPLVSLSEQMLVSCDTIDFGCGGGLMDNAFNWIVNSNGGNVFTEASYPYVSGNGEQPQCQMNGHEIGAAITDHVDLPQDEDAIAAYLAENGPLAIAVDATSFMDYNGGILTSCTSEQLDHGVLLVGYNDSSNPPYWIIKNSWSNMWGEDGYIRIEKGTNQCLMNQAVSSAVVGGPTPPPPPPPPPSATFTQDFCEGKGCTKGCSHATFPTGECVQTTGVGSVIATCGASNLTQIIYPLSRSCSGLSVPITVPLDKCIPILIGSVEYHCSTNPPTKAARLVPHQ
Chain of Rhodesain (Q95PM0 whole entry): as the sequence (Q95PM0 1-450) above

| SMILES | IC50 [1] [µM] | IC50 [2] [µM] | selectivity ratio at 48 h [3] | IC50 (J774.1) [µM] | Activity (Leishmania infantum) | inhibition [10] | further results |
| --- | --- | --- | --- | --- | --- | --- | --- |
| Nc1c2c(nc3ccccc13)CCCC2 [TACRINE] | 18.4 | 14.6 | > 6.8 |  |  |  |  |
| c1ccc2c(NCCCCCCNc3c4c(nc5ccccc35)CCCC4)c3c(nc2c1)CCCC3 | 0.33 | 0.26 |  | 3 | Active |  | inhibition [4]: 25%; inhibition [5]: 45.2 to 47.9%; inhibition [6]: 56.6 to 57.5%; inhibition [7]: 15.1%; inhibition [8]: 27.5 to 29.2% |
| N=C(N)c1ccc(OCCCCCOc2ccc(C(=N)N)cc2)cc1 [PENTAMIDINE] |  | 0.0053 | 7280 | 38.6 |  |  |  |
| CCOC1CCc2nc3cc(Cl)ccc3c(NCCCCCCCCCNc3c4c(nc5cc(Cl)ccc35)CCC(OCC)C4)c2C1 (stereo not drawn) | 0.71 | 0.63 | 2.8 | 1.7 | Active | Active | inhibition [4]: 89%; IC50 (Rhodesain): 13.3 µM; inhibition [9]: Dose-dependent effect |
| C1=Cc2c(nc3ccccc3c2NCCCCCCCCCCNc2c3c(nc4ccccc24)CCC=C3)CC1 | 0.88 | 0.29 | 33.4 | 9.7 | Active | Active | Stability [11]: Stable |
| O=C1CCCc2nc3ccccc3c(NCCCCCCCCNc3c4c(nc5ccccc35)CCCC4=O)c21 |  |  |  |  |  |  | solubility [12]: Insoluble |
| CCC1CCc2nc3cc(Cl)ccc3c(N)c2C1 (stereo not drawn) | 3.5 | 2.8 | 8.7 | 24.4 |  |  |  |
| CC1CCc2nc3ccccc3c(N)c2C1 (stereo not drawn) | 18.1 | 15.8 | 2.8 | 44.9 |  |  |  |
| C1=Cc2c(nc3ccccc3c2NCCCCCCNc2c3c(nc4ccccc24)CCC=C3)CC1 | 0.7 | 0.51 | 3.5 | 1.8 | Active | Active | Stability [11]: Stable |
| CCCCOC1CCc2nc3cc(Cl)ccc3c(NCCCCCCCCCNc3c4c(nc5cc(Cl)ccc35)CCC(OCCCC)C4)c2C1 (stereo not drawn) | 0.42 | 0.43 | 20 | 8.6 | Active | Active | inhibition [4]: 26% |
| O=C1CCCc2nc3ccccc3c(NCCCCCCCCCCNc3c4c(nc5ccccc35)CCCC4=O)c21 |  |  |  |  |  |  | solubility [12]: Insoluble |
| c1ccc2c(NCCCCCCCCCCNc3c4c(nc5ccccc35)CCCC4)c3c(nc2c1)CCCC3 | 0.15 | 0.12 | 15 |  | Active | Active |  |
| Clc1ccc2c(NCCCCCCNc3c4c(nc5cc(Cl)ccc35)CCCC4)c3c(nc2c1)CCCC3 | 0.71 | 0.64 | 4.4 | 2.8 | Active | Active | inhibition [4]: 61%; IC50 (Rhodesain): 7.4 µM; inhibition [9]: Dose-dependent effect; Ratio IC50 [13]: 10 |
| CCCC1CCc2nc3cc(Cl)ccc3c(N)c2C1 (stereo not drawn) | 3.4 | 2.6 | 3.2 | 8.4 |  |  |  |
| CC1(C)CCc2c(nc3cc(Cl)ccc3c2NCCCCCCNc2c3c(nc4cc(Cl)ccc24)CC(C)(C)CC3)C1 | 0.72 | 0.64 | 2.7 | 1.7 | Active | Active | inhibition [4]: 64%; IC50 (Rhodesain): 26.6 µM; inhibition [9]: Dose-dependent effect |
| CC1CCc2c(nc3ccc([N+](=O)[O-])cc3c2NCCCCCCNc2c3c(nc4ccc([N+](=O)[O-])cc24)CC(C)CC3)C1 (stereo not drawn) | 0.68 | 0.62 | 38.5 |  | Active | Active | inhibition [4]: 82%; IC50 (Rhodesain): 5.8 µM; inhibition [9]: Dose-dependent effect; Ratio IC50 [13]: 10 |
| c1ccc2c(NCCCCCNc3c4c(nc5ccccc35)CCCC4)c3c(nc2c1)CCCC3 | 6.4 | 5.2 |  |  | Active |  | inhibition [4]: 9% |
| O=C1CCCc2nc3ccccc3c(NCCCCCCCNc3c4c(nc5ccccc35)CCCC4=O)c21 |  |  |  |  |  |  | solubility [12]: Insoluble |
| CCC1CCc2nc3ccc(Cl)cc3c(N)c2C1 (stereo not drawn) | 3.7 | 2.7 | 3.1 | 8.3 |  |  |  |

| SMILES | IC50 [1] [µM] | IC50 [2] [µM] | selectivity ratio at 48 h [3] | IC50 (J774.1) [µM] | Activity (Leishmania infantum) | inhibition [10] | further results |
| --- | --- | --- | --- | --- | --- | --- | --- |
| C1=Cc2c(nc3ccccc3c2NCCCCCCCCNc2c3c(nc4ccccc24)CCC=C3)CC1 | 0.25 | 0.08 | 21.3 | 1.7 | Active | Active | Stability [11]: Stable |
| CC1CCc2c(nc3ccccc3c2N)C1 (stereo not drawn) | 17.6 | 14.5 | 3.1 | 45 |  |  |  |
| O=C1CCCc2nc3ccccc3c(NCCCCCCCCCNc3c4c(nc5ccccc35)CCCC4=O)c21 |  |  |  |  |  |  | solubility [12]: Insoluble |
| C1=Cc2c(nc3ccccc3c2NCCCCCCCCCNc2c3c(nc4ccccc24)CCC=C3)CC1 | 0.25 | 0.09 | 16.7 | 1.6 | Active | Active | Stability [11]: Stable |
| Nc1c2c(nc3ccc(Cl)cc13)CCCC2 | 16.5 | 12 | 3.6 |  |  |  |  |
| CC1CCc2nc3ccc([N+](=O)[O-])cc3c(N)c2C1 (stereo not drawn) | 4.8 | 3.2 | 14.5 | 46.4 |  |  |  |
| CC1CCc2nc3ccccc3c(NCCCCCCCCCNc3c4c(nc5ccccc35)CCC(C)C4)c2C1 (stereo not drawn) | 0.21 | 0.16 | 11.3 | 1.8 | Active | Active | inhibition [4]: 68%; IC50 (Rhodesain): 26.6 µM; inhibition [9]: Dose-dependent effect |
| Nc1c2c(nc3ccc([N+](=O)[O-])cc13)CCCC2 | 15.1 | 8.6 | 5.2 |  |  |  |  |
| CC1CCc2nc3cc(Cl)ccc3c(N)c2C1 (stereo not drawn) | 13.4 | 6 | 6.9 | 41.2 |  |  |  |
| CC1CCc2nc3ccc(Cl)cc3c(N)c2C1 (stereo not drawn) | 10.3 | 3.9 | 11.2 | 43.8 |  |  |  |
| CCC1CCc2nc3ccccc3c(N)c2C1 (stereo not drawn) | 17.2 | 12.3 | 3.5 | 43.6 |  |  |  |
| CCCC1CCc2nc3ccc(Cl)cc3c(N)c2C1 (stereo not drawn) | 3.4 | 2.7 | 3.1 |  |  |  |  |
| Nc1c2c(nc3cc(Cl)ccc13)CCCC2 | 17.1 | 12.6 | 3.3 | 41 |  |  |  |
| CC1CCc2c(nc3ccc([N+](=O)[O-])cc3c2N)C1 (stereo not drawn) | 3.7 | 6.1 | 7.1 | 43.3 |  |  |  |
| O=C1CCCc2nc3ccccc3c(NCCCCCCNc3c4c(nc5ccccc35)CCCC4=O)c21 |  |  |  |  |  |  | solubility [12]: Insoluble |
| COc1ccc2nc3c(c(NCCCCCCCCCNc4c5c(nc6ccc(OC)cc46)CCCC5)c2c1)CCCC3 | 0.14 | 0.12 | 10.6 |  | Active | Active | inhibition [4]: 82%; IC50 (Rhodesain): 18.1 µM; inhibition [9]: Dose-dependent effect |
| Nc1c2c(nc3ccccc13)CCCC2=O | 18 | 14.6 | > 6.8 | > 100 |  |  |  |
| CCCC1CCc2nc3ccccc3c(N)c2C1 (stereo not drawn) | 3.5 | 2.6 | 16.5 |  |  |  |  |

Reference: ChEMBL document CHEMBL4052757, “Bistacrines as potential antitrypanosomal agents” (Bioorg Med Chem, 2017)
